According to paper PMC2791411 (Biochemistry, 2009):

Columns and labels:
[1] = biological target: T1, hDAO (human diamine oxidase) (Homo sapiens, UniProt P19801); test: Inhibition of hDAO putrescine oxidation; assay type: biochemical; details: for Mode of Inhibition: hDAO, putrescine oxidation, global nonlinear regression
T1 sequence (P19801 20-751): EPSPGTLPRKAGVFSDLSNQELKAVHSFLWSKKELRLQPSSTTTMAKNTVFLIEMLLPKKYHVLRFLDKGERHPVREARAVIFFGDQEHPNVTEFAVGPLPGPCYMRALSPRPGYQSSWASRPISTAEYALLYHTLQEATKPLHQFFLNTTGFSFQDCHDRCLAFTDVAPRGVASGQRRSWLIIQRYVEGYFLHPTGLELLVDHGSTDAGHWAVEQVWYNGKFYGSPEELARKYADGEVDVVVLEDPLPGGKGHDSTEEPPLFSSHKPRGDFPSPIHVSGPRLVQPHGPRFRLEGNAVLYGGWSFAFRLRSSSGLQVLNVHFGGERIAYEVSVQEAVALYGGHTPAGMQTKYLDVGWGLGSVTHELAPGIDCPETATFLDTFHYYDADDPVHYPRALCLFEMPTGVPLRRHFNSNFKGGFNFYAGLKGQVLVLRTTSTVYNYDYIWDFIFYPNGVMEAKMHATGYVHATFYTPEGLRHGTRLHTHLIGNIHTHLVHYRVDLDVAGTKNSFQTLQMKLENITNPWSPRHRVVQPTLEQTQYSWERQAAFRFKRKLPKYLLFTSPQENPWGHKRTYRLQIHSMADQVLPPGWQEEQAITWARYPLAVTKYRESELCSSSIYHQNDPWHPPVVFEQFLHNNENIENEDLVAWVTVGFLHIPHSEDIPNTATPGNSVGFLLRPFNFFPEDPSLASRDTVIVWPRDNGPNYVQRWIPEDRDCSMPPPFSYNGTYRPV

[2] = patients, intravenous treatment; ref [59], [73], [79]–[81]; cited from earlier work
hVAP-1 = biological target: T2, hVAP-1 (Homo sapiens, UniProt Q16853); test: Inhibition of hVAP-1 amine oxidase activity; assay type: biochemical; details: for Mode of Inhibition: hVAP-1
T2 sequence (Q16853 1-763): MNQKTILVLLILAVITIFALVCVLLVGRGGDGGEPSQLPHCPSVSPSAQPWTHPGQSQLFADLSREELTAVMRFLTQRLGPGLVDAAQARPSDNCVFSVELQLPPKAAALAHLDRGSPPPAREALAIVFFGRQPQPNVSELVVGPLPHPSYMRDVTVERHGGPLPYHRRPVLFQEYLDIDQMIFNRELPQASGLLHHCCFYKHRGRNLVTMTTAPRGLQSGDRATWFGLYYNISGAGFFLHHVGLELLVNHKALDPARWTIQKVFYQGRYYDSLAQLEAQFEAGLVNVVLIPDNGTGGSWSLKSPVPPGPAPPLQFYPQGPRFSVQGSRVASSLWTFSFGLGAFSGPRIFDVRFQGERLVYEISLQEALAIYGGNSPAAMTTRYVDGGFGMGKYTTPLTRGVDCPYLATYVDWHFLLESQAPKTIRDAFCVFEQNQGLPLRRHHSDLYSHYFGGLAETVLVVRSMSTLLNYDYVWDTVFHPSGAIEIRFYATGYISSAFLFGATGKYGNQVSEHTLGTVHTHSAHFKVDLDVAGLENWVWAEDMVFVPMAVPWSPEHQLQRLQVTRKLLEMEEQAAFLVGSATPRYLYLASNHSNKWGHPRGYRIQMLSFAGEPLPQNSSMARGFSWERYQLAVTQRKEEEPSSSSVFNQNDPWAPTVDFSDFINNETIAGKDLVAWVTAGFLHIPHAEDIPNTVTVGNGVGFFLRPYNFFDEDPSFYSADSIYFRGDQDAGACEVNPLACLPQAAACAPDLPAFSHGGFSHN
Procedure, shortened: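 Purified human VAP-1 was supplied as a gift. Activity was followed as benzaldehyde production at 250 nm over 5 min (ε 12,800 M⁻¹cm⁻¹) in 100 mM potassium phosphate, pH 7.2, at 37 °C, with and without test compound. Ki and mode came from global nonlinear regression, choosing the best-fitting competitive, uncompetitive, noncompetitive or mixed model.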

[3] = AIDS patients under pentamidine treatment; ref [72]–[78]; cited from earlier work

Compound	inhibition of hDAO, in words [1]	Mode of Inhibition [1]	Ki [1]	other results
N=C(N)c1ccc(N=NNc2ccc(C(=N)N)cc2)cc1 [Berenil, 1,3-bis(4’-amidinophenyl)triazene]	very potent inhibitors	Mixed	–	Mode of Inhibition ([1]; listed as berenil): mixed type/partial competitive inhibition
CN/C(=N/CCSCc1nc[nH]c1C)NC#N [Cimetidine]	–	Mixed	90 ± 14 µM	–
Clc1cccc(Cl)c1N=C1NCCN1 [Clonidine]	weak inhibitor	Mixed	100 ± 8 µM	–
NNC(=O)c1ccncc1 [Isoniazid]	–	purely noncompetitive	970 ± 50 µM	–
N=C(N)c1ccc(OCCCCCOc2ccc(C(=N)N)cc2)cc1 [Pentamidine, 1,5-bis(4-amidinophenoxy)pentane]	very potent inhibitors	mixed type/partial competitive inhibition	–	Plasma concentration, lower end of range [2]: 25 ng/mL; Plasma concentration, lower end of range (molar) [2]: 43 nM; Plasma concentration, upper end of range [2]: 1.4 g/mL; Plasma concentration, upper end of range (molar) [2]: 2300 nM; Ki (hVAP-1): 1.1 ± 0.04 µM; Mode of Inhibition (hVAP-1): Noncompetitive; Mode of Inhibition (hVAP-1; listed as pentamidine): purely noncompetitive; AIDS patients with adverse side effects [3]: at least 70%
NCCCCN [putrescine, 1,4-diaminobutane]	–	–	2270 ± 140 µM	–
